Rows were chosen to be rich in hits. Some 2.2% of all compounds tested hit in one or more screens of this group.
PABP FP inh = PABP poly(A) RNA binding inhibitors, primary screen, biochemical, fluorescence polarization, uHTS; 290,000 compounds, 1% hits; Polyadenylate-binding protein 1 (Homo sapiens), P11940; calls only at 35 µM;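 further: calls also rest on retests at 20 µM and on dose response follow-up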
Target sequence (P11940 whole entry, looked up): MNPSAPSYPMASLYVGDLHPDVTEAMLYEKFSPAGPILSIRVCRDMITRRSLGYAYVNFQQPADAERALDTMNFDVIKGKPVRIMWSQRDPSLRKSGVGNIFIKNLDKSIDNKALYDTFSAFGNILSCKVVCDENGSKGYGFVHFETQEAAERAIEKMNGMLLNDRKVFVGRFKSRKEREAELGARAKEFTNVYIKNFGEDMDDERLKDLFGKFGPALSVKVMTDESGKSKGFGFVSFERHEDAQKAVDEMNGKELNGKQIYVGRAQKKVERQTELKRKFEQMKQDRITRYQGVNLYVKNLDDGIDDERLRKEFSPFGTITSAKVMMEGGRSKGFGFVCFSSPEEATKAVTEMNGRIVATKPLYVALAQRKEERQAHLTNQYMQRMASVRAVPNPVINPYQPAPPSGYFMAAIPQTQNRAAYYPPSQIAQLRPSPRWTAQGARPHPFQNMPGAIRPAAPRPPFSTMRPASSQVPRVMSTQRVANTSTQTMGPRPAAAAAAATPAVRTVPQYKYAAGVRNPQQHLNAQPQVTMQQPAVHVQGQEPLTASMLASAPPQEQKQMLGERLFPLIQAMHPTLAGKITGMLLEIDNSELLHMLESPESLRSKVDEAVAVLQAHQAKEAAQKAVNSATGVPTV
IMP-1 inhibitor = IMP-1 metallo-beta-lactamase inhibitors, primary screen, biochemical, epi-absorbance readout, Pseudomonas aeruginosa enzyme; metallo-beta-lactamase IMP-1 (Pseudomonas aeruginosa); purified IMP-1, nitrocefin hydrolysis, epi-absorbance fluorescence; inhibition, % at 5.6 µM; 290,000 compounds, 0.45% hits; AID 1556, 2009;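 active means inhibition above the mean plus 3 SD of all compounds in the same screening run, cut at about 4.5% in these data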
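assay system = purified recombinant IMP-1 metallo-beta-lactamase enzyme | schedule = 15 min preincubation plus 25 min reaction at 25 °C | signal = Epi-absorbance fluorescence, 480 nm excitation, 530 nm emission | read-out basis = percent inhibition from optical density relative to buffer-blank wells | controls = IMP-1 with DMSO as 0%, enzyme-free DMSO as 100%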
VIM-2 inh = VIM-2 metallo-beta-lactamase inhibitors, primary screen, biochemical, epi-absorbance readout, Pseudomonas aeruginosa enzyme | purified VIM-2, nitrocefin hydrolysis, epi-absorbance fluorescence | inhibition, % at 5.6 µM | 290,000 compounds, 0.89% hits | AID 1527, 2009;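 active means inhibition above the mean of all tested compounds plus 3 SD, cutoff set per screening run, cut at about 7.5% in these data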;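 further: red hydrolysis product quenches plate fluorescence so inhibitors raise well fluorescence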
eIF4H FP inh = human eIF4H binding inhibitors, primary screen, translation initiation inhibitor project, biochemical, uHTS, fluorescence polarization. Eukaryotic translation initiation factor 4H (Homo sapiens), Q15056. AID 2012, 2009. eIF4H fluorescence polarization binding assay. inhibition, % at 35 µM. 290,000 compounds, 0.94% hits;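 further: calls also rest on retests at 20 µM and on dose response follow-up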
PABP1 MLLE inh = inhibitors of PABP1 MLLE–PAM2 peptide binding, primary screen, biochemical, fluorescence polarization, FITC-PAM2, GST-MLLE. Polyadenylate-binding protein 1 (Homo sapiens), P11940. inhibition, % at 20 µM. 360,000 compounds, 0.36% hits. AID 588489, 2011; in the data active means inhibition above about 35%, passing the limit was not always enough
Of the large screens only hits and unclear results are named; the others gave an inactive call. Unless noted, how the calls were made is not given here.

Cc1c(C)c2c(OCC(=O)NCC(O)c3ccccc3)cc3c(c2oc1=O)CCC(C)(C)O3 (stereo not drawn)	none
O=C(CSc1ncnc2c1cnn2CCO)Nc1cccc(C(F)(F)F)c1	none
NS(=O)(=O)c1ccc(NC(=O)CSc2cn[nH]n2)cc1	none
CSc1nnc(-c2ccccc2)c(-c2ccccc2)n1	none
CCCn1c(SCC(=O)N2CCCCC2)nc2c1c(=O)n(C)c(=O)n2C	none
O=C(O)C1Nc2c(O)cccc2C2C=CCC12 (stereo not drawn)	VIM-2 inh 12, eIF4H FP inh 99
Cc1noc(/C=C/Nc2ccc(F)cc2F)c1[N+](=O)[O-]	PABP1 MLLE inh 50
Cn1cccc1/C=C1\CC(C(C)(C)C)C/C(=C\c2cccn2C)C1=O (stereo not drawn)	PABP FP inh active, eIF4H FP inh 51
O=C(CCO)c1ccc(O)cc1	PABP FP inh active, eIF4H FP inh 94
Cn1cccc1C1Nc2ccccc2NC2=C1C(=O)CC(C)(C)C2 (stereo not drawn)	PABP FP inh active
COc1ccc2[nH]c(N=Nc3ccccc3C)c(O)c2c1	none
O=C(/C=C/c1ccc(O)c(O)c1)O[C@H](Cc1ccc(O)c(O)c1)C(=O)O	PABP FP inh active, eIF4H FP inh 98 (no result: IMP-1 inhibitor, VIM-2 inh, PABP1 MLLE inh)
S=C(c1ccc(N2CCOCC2)cc1)N1CCOCC1	PABP1 MLLE inh 38
O=C(CCC(=O)N1CCOCC1)c1ccc(F)cc1	none
CCOc1ccc(N=Cc2c(C)[nH]n(-c3nc4ccccc4[nH]3)c2=O)cc1	IMP-1 inhibitor 7.2
CCOC(=O)C1CCN(S(=O)(=O)c2ccc(CN3C(=O)c4cccnc4C3=O)cc2)CC1	none
Cc1ccc2c(c1)c1c3n2CCN(C(=O)CN2CCN(C)CC2)C3CCC1 (stereo not drawn)	none
COCCn1c(C)cc(C(=O)COC(=O)c2cccc(O)c2)c1C	none
COc1ccc(S(=O)(=O)Nc2ccc(F)c(F)c2)cc1Cl	IMP-1 inhibitor 4.6
O=C(O)c1ccccc1C(=O)NCCc1c(C(=O)O)[nH]c2ccc(Cl)cc12	VIM-2 inh 10
Cc1ccc(S(=O)(=O)c2cc3c(=O)n4ccccc4nc3n(CCCN3CCOCC3)c2=N)cc1C	VIM-2 inh 10
CCCCN(C(=O)C1CCN(C(=O)c2ccccc2C)CC1)c1c(N)n(CCCC)c(=O)[nH]c1=O	none
Cc1ccc2c(c1)c(=O)c1c3n2CCN(C(=O)CCl)C3CC1 (stereo not drawn)	PABP FP inh active, eIF4H FP inh inconclusive
Nc1cc(Nc2ccc(Br)cc2)nc(N)n1	PABP1 MLLE inh 43
CCC1OC23CCCCC2C(C#N)(C(=N)O3)C1(C#N)C#N (stereo not drawn)	PABP FP inh inconclusive, eIF4H FP inh inconclusive
CN(C)CCSc1nc(O)c(-c2ccccc2)c(=O)n1-c1ccccc1	none
CC(C)CCn1c(=O)c2sccc2n2c(CCCC(=O)N3CCN(c4ccccn4)CC3)nnc12	VIM-2 inh 8.6
Oc1ccc2ccccc2c1N=Nc1ccccn1	none
CCCn1c(C)cc(C(=O)CN2C(=O)c3cccc(N)c3C2=O)c1C	PABP FP inh active, eIF4H FP inh 85.4
O=C1OC2(CCCC2)OC(=O)C1=Cc1c[nH]c2ccccc12	PABP FP inh active, eIF4H FP inh inconclusive
COc1cc(C(=S)N2CCN(c3cccc(Cl)c3)CC2)ccc1O	none
N#CCC(=O)Nc1ccc(C(=O)OCC(=O)NC(=O)NCc2ccco2)cc1	none (no result: PABP FP inh, IMP-1 inhibitor, VIM-2 inh, eIF4H FP inh)
COc1ccc(NC(=O)c2cc(C3CCCCN3C(=O)c3ccc4c(c3)CCO4)on2)c(C)c1 (stereo not drawn)	none (no result: PABP FP inh, IMP-1 inhibitor, VIM-2 inh, eIF4H FP inh)
CC(=O)c1nnn(-c2ccc([N+](=O)[O-])cc2)c1C	eIF4H FP inh active
c1ccc(-c2nnc(-c3ccco3)o2)cc1	none
CCOC(=O)c1c(NC(C)=O)sc2c(OCC(O)CN(CC)CC)c(Br)ccc12 (stereo not drawn)	VIM-2 inh 9.3
c1coc(-c2nnc3sc(-c4cccs4)nn23)c1	VIM-2 inh 7.9
COC(=O)c1cc(-c2ccccc2)sc1NC(=O)CN1C(=O)c2ccccc2C1=O	PABP1 MLLE inh 36
Cc1ccc(CCNC(=O)C2CCCN(S(=O)(=O)c3cnc[nH]3)C2)cc1 (stereo not drawn)	IMP-1 inhibitor 4.8
Cc1sc2nc(CSc3nc4ccccc4c(=O)n3CCCN3CCOCC3)[nH]c(=O)c2c1C	PABP FP inh active, eIF4H FP inh inconclusive
O=C(NCc1ccco1)c1nn2c(C(F)(F)F)cc(-c3cccs3)nc2c1Cl	none
O=Cc1cnc(N2CCOCC2)nc1	none
O=[N+]([O-])c1cccnc1NCCNc1ncc(C(F)(F)F)cc1Cl	none
COc1ccccc1N1CCN(C(=O)CSc2nnc(C)n2C2CC2)CC1	none (no result: PABP FP inh, IMP-1 inhibitor, VIM-2 inh, eIF4H FP inh)
CC(C)CCNC(=O)C1CC2Cn3c(nc4cc(Cl)c(Cl)cc43)C2N1C (stereo not drawn)	none (no result: PABP FP inh, IMP-1 inhibitor, VIM-2 inh, eIF4H FP inh)
O=[N+]([O-])c1cc(Cl)cc(/C=N\Nc2ccccn2)c1O	none
O=C1C2C3C=CC(CC3)C2C(=O)N1c1nccs1 (stereo not drawn)	PABP FP inh active, eIF4H FP inh 105
COc1cc(C(C)=O)ccc1OCC(=O)NCCCn1nc(C)cc1C	none (no result: PABP FP inh, IMP-1 inhibitor, VIM-2 inh, eIF4H FP inh)
CCC1=C/C(=C/N(C)c2ccccc2)C(=O)S1	PABP FP inh active, IMP-1 inhibitor 6.1, eIF4H FP inh 53
O=C(NC1CCCCC1)C1CCN(S(=O)(=O)c2cccs2)CC1	IMP-1 inhibitor 4.8
CC[n+]1cc(-c2ccccc2)nc(N2CCOCC2)n1	PABP FP inh active
O=C(NCc1ccco1)c1cc2nc(-c3cccs3)cc(C(F)(F)F)n2n1	VIM-2 inh 8.6
CC(C)C[C@H](NC(=O)OCC1c2ccccc2-c2ccccc21)C(=O)O	none (no result: PABP FP inh, IMP-1 inhibitor, VIM-2 inh, eIF4H FP inh)
Cc1ccc(SC(=O)c2c(C)noc2-c2cc(C)on2)cc1	PABP1 MLLE inh 41
CCOC(=O)c1[nH]cnc1N=Nc1c(O)ccc2ccccc12	eIF4H FP inh inconclusive, PABP1 MLLE inh 51
CCn1c(SCC(=O)Nc2ccc(OC)c(OC)c2)nnc1-c1ccco1	none
O=C1CSC(=S)N1N=Cc1c[nH]c2ccc(Br)cc12	none (no result: PABP FP inh, IMP-1 inhibitor, VIM-2 inh, eIF4H FP inh)
COc1cc2c(cc1OC)CN(C(=O)CCN1C(=O)C3CCCCC3C1=O)CC2 (stereo not drawn)	PABP FP inh active, eIF4H FP inh 6.2
COc1cc(C(=O)NC(=S)Nc2ccc([N+](=O)[O-])cc2C)cc(OC)c1OC	none

Source: PubChem BioAssay (several laboratories)
